Here are results for 12 compounds from ChEMBL document CHEMBL3616456, “Potential of aryl-urea-benzofuranylthiazoles hybrids as multitasking agents in Alzheimer's disease” (Eur J Med Chem, 2015).

The target of series [1] is Cholinesterase (Equus caballus) (UniProt P81908). Put plainly: Potency index, ratio of donepezil IC50 to compound IC50 for horse serum butyrylcholinesterase.
The target in a further series is Cholinesterase (Equus caballus, UniProt P81908). The series is described as follows: Inhibition of horse serum butyrylcholinesterase using butyrylthiocholine iodide as substrate preincubated for 15 mins followed by substrate addition by Ellman's method. Summed up: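 Enzyme in 100 mM phosphate buffer pH 8.0 with sample (n-propanol as solvent and control) preincubated 15 min at 25°C. Reaction started with butyrylthiocholine iodide (0.79 mM solution) plus DTNB. Thiolate-DTNB yellow product followed at 412 nm. IC50 taken from inhibition (%) curves at five concentrations: 12.5, 25, 50, 100 and 200 µM.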
Cholinesterase, sequence (P81908 whole entry): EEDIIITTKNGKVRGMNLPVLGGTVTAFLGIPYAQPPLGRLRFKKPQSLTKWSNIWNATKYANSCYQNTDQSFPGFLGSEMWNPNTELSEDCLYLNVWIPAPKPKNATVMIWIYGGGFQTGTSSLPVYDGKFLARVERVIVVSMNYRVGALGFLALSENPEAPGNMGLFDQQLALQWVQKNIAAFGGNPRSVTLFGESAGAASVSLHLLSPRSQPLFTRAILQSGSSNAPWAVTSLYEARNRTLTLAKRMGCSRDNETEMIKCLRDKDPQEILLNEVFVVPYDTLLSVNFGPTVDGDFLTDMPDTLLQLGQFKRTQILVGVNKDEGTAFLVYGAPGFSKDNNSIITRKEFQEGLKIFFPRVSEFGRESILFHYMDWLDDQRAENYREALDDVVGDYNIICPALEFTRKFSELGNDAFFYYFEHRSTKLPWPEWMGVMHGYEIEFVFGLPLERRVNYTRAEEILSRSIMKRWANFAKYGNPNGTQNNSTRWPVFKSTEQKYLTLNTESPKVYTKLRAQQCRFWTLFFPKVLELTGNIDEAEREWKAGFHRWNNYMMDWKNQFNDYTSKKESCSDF
In general terms: DTNB colorimetry detects thiols as they appear.

Another series deals with Acetylcholinesterase (Electrophorus electricus, UniProt O42275). Put plainly: Inhibition of electric eel acetylcholinesterase using acetylthiocholine iodide as substrate preincubated for 15 mins followed by substrate addition by Ellman's method.
Acetylcholinesterase, sequence (O42275 whole entry): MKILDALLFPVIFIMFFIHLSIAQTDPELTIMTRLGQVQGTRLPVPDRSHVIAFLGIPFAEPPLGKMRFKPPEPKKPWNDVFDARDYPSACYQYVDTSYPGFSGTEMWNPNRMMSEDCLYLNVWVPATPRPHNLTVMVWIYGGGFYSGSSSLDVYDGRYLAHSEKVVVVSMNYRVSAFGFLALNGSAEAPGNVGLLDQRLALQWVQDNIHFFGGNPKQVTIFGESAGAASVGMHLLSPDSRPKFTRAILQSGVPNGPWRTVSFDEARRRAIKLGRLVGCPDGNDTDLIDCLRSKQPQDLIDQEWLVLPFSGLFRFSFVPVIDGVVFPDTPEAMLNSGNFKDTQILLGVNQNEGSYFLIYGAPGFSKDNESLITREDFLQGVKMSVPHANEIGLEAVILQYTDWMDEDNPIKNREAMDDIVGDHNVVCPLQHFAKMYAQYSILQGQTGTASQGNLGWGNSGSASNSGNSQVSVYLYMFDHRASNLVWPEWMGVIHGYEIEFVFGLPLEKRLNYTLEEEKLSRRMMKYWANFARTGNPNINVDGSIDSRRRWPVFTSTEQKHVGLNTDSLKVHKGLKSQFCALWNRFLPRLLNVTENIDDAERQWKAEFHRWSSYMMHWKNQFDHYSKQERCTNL
Series [2] in a line: Antioxidant activity assessed as ABTS cation radical scavenging activity measured after 6 mins. Particulars: ABTS cation radical.
A short description of series [3]: Antioxidant activity assessed as cupric reducing antioxidant capacity measured after 1 hr. Type of series: physicochemical.
Series [4] deals with Cholinesterase (Equus caballus) (UniProt P81908). The series is described as follows: Potency index, ratio of galanthamine IC50 to compound IC50 for horse serum butyrylcholinesterase.
The nature of series [5]: Selectivity index, ratio of IC50 for horse serum butyrylcholinesterase to IC50 for electric eel acetylcholinesterase.

Cholinesterase (Equus caballus), sequence (P81908 whole entry): as the sequence (P81908 whole entry) above

Usually IC50 stands for the concentration that gives 50% inhibition. For the compound `O=C(Nc1ccc(I)cc1)Nc1nc(-c2cc3cc([N+](=O)[O-])ccc3o2)cs1`, the Ratio IC50 in series [1] stood at 2.3; in series [4] it was 8.5; in series [5], 0.37. In addition, the IC50 at Cholinesterase was found to be 2.03 µM; against Acetylcholinesterase it was 5.53 µM; in series [2], 62.4 µM. Moreover, the A0.5 in series [3] is > 200 µM.

As to `O=C(Nc1ccccc1)Nc1nc(-c2cc3cc(Br)ccc3o2)cs1`, the IC50 on Cholinesterase is 35 µM; against Acetylcholinesterase it was 23.3 µM; in series [2], > 200 µM. Also, in series [3], the A0.5 was > 200 µM. For the same compound, the Ratio IC50 in series [5] worked out at 1.5.

With `O=C(Nc1ccc(F)cc1)Nc1nc(-c2cc3cc([N+](=O)[O-])ccc3o2)cs1`, the IC50 at Cholinesterase was determined as 47.6 µM; at Acetylcholinesterase, 41.1 µM; in series [2], 123 µM. Further, the A0.5 in series [3] is > 200 µM. Moreover, the Ratio IC50 in series [5] came out at 1.16.

Turning to `O=C(Nc1cccc(Cl)c1)Nc1nc(-c2cc3ccccc3o2)cs1`, the IC50 against Cholinesterase amounted to 21.5 µM; against Acetylcholinesterase it was 9.67 µM; in series [2], 14.1 µM. The A0.5 in series [3] is > 200 µM. For the same compound, the Ratio IC50 in series [5] was 2.22.

Take `O=C(Nc1ccccc1)Nc1nc(-c2cc3ccccc3o2)cs1`: the figures for the half-maximal inhibitory concentration (IC50) (at Cholinesterase; at Acetylcholinesterase; in series [2]) were 21.3 µM, 24.7 µM and 28.2 µM, respectively. In series [3], the A0.5 stood at 132 µM. In addition, in series [5], the Ratio IC50 was found to be 0.86.

On to `O=C(Nc1ccc(Cl)c(Cl)c1)Nc1nc(-c2cc3ccccc3o2)cs1`, for which the IC50 at Cholinesterase is 75.6 µM; at Acetylcholinesterase, 52 µM; in series [2], > 200 µM. Also, the A0.5 in series [3] is > 200 µM. Moreover, the Ratio IC50 in series [5] is 1.45.

Regarding `O=C(Nc1ccc(Br)cc1)Nc1nc(-c2cc3cc([N+](=O)[O-])ccc3o2)cs1`, the IC50 was 34.5 µM against Cholinesterase, 28.2 µM on Acetylcholinesterase and 194 µM in series [2]. Further, the A0.5 in series [3] was > 200 µM. Also, in series [5], the Ratio IC50 was determined as 1.22.

As to `COc1ccccc1NC(=O)Nc1nc(-c2cc3ccccc3o2)cs1`, the IC50 at Cholinesterase was 81.3 µM; against Acetylcholinesterase it was 61 µM; in series [2] it was 47.4 µM. The A0.5 in series [3] was > 200 µM. In addition, the Ratio IC50 in series [5] worked out at 1.33.

`COc1cccc(NC(=O)Nc2nc(-c3cc4ccccc4o3)cs2)c1`: the IC50 worked out at 59.6 µM against Cholinesterase, 48.9 µM on Acetylcholinesterase and 0.2 µM in series [2]. For the same compound, in series [3], the A0.5 stood at 104.46 µM. Further, in series [5], the Ratio IC50 is 1.22.

Consider `O=C(Nc1ccc(Cl)cc1)Nc1nc(-c2cc3cc(Br)ccc3o2)cs1`, for which the values for the IC50 (against Cholinesterase; against Acetylcholinesterase; in series [2]) were 36.9 µM, 22.2 µM and > 200 µM, respectively. For the same compound, in series [3], the A0.5 is > 200 µM. Moreover, the Ratio IC50 in series [5] was 1.66.

Regarding `O=C(Nc1ccc(Br)cc1)Nc1nc(-c2cc3cc(Br)ccc3o2)cs1`, the values for the 50% inhibitory concentration (IC50) (on Cholinesterase; at Acetylcholinesterase; in series [2]) were 35.8 µM, 11.9 µM and > 200 µM, respectively. For the same compound, the A0.5 in series [3] was > 200 µM. Further, in series [5], the Ratio IC50 was 3.

`O=C(Nc1ccc([N+](=O)[O-])cc1)Nc1nc(-c2cc3cc(Br)ccc3o2)cs1`: the IC50 against Cholinesterase was 3.12 µM; at Acetylcholinesterase, 4.78 µM; in series [2] it was > 200 µM. In addition, the A0.5 in series [3] is 120.74 µM. Also, the Ratio IC50 in series [5] is 0.65.
